Laboratory results taken from ChEMBL document CHEMBL2407017, “Pyrazolo[3,4-d]pyrimidine Prodrugs: Strategic Optimization of the Aqueous Solubility of Dual Src/Abl Inhibitors” (ACS Med Chem Lett, 2013).
≈ marks a conversion by molar mass, not a printed value. Calls of active or inactive are those of the source. The calls are words filed in the database; no cut-off is given here.

Assays:
[1] = target: Proto-oncogene tyrosine-protein kinase Src (Mus musculus) (UniProt P05480); experiment: Inhibition of c-SRC phosphorylation at Y416 in mouse 32D cells expressing BCR/ABL fusion protein p210 at 1 uM by Western blotting analysis; format: cell-based
Sequence of Proto-oncogene tyrosine-protein kinase Src (Mus musculus) (P05480 2-535 limits assumed): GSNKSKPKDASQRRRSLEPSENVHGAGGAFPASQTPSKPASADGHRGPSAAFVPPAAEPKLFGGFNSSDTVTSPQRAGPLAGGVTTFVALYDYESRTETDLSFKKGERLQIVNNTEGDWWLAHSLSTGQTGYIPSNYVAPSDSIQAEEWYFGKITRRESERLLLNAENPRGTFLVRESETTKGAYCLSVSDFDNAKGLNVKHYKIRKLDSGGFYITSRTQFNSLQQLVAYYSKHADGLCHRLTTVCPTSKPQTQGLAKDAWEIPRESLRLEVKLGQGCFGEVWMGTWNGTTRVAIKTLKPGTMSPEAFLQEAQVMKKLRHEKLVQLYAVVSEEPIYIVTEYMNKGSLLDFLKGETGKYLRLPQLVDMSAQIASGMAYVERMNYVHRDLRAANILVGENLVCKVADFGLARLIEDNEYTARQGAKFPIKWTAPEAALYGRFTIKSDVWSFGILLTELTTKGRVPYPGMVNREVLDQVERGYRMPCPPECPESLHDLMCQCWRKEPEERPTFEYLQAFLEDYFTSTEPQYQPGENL
In short: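 32D cells treated with 1 μM compound. Phosphorylated (active) c-Src and c-Abl detected by Western blot with β-actin as loading control. Dasatinib used as reference dual inhibitor.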

[2] = Apparent permeability of the compound after 5 hrs by PAMPA; format: ADME; settings: for Papp at 5 h: PAMPA
[3] = Apparent permeability of the compound assessed as membrane retention after 5 hrs by PAMPA; format: ADME
In short: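 PAMPA passive permeability measured as Papp (10⁻⁶ cm s⁻¹). Membrane retention is the percentage of compound that fails to reach the acceptor compartment. Mean of at least two experiments.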

[4] = Metabolic stability in human liver microsomes assessed as compound remaining at 50 uM after 60 mins by UV/LC/MS analysis; format: ADME, Microsome; settings: read-out: Stability
In short: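 Human pooled liver microsomes, incubated at 37 °C for 1 h to simulate phase I metabolism. Parent drug and metabolites are then quantified by LC–MS. Stability is given as the percentage of unmodified drug remaining.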

[5] = Thermodynamic solubility of the compound in water at 1 mg after 24 hrs by UV/LC-MS analysis; format: physicochemical; settings: read-out: Therm_solubility
In short: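 Aqueous solubility: compound concentration measured by UV/LC−MS after filtration through a 0.45 μm nylon filter. Mean of at least two experiments.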

[6] = cells; settings: Mus musculus, 32D, 48 h
[7] = cells; settings: Mus musculus, 32D, 48 h; remark: listed apart in the source
[8] = target: Tyrosine-protein kinase ABL1 (Homo sapiens) (UniProt P00519); experiment: Inhibition of recombinant wild type c-ABL (unknown origin) at 100 uM after 5 mins by scintillation counting analysis in presence of [gamma32P]ATP
Sequence of Tyrosine-protein kinase ABL1 (Homo sapiens) (P00519 whole entry): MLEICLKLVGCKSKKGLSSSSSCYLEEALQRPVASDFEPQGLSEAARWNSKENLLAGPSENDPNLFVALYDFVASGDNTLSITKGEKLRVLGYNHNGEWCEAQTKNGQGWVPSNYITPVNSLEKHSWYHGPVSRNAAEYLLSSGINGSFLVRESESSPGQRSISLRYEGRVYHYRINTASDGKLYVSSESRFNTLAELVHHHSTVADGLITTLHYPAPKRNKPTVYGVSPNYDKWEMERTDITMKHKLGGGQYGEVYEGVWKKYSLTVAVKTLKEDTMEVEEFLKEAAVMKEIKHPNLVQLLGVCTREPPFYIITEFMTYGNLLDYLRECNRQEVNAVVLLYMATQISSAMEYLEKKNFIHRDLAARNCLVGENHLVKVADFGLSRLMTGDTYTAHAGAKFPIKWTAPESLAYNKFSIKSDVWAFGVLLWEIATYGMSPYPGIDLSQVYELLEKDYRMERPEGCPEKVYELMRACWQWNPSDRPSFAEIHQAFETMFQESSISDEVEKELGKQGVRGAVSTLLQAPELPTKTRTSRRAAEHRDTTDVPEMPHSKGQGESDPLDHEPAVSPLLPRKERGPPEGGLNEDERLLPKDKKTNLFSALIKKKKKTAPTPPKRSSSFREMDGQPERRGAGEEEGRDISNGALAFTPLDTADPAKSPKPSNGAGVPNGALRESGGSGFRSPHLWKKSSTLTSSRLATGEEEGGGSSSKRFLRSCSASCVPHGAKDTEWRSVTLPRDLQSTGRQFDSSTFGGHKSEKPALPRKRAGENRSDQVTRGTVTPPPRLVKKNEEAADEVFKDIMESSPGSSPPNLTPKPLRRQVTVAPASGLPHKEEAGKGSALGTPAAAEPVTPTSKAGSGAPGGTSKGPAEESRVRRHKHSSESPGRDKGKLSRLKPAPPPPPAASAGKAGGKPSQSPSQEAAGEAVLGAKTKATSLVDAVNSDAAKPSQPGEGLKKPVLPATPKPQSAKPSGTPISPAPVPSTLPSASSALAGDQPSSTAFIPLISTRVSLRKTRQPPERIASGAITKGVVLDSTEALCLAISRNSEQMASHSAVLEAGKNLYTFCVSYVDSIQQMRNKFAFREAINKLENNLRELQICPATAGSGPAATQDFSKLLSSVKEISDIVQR

[9] = target: Proto-oncogene tyrosine-protein kinase Src (Homo sapiens) (UniProt P12931); experiment: Inhibition of recombinant c-SRC (unknown origin) at 100 uM after 5 mins by scintillation counting analysis in presence of [gamma32P]ATP
Sequence of Proto-oncogene tyrosine-protein kinase Src (Homo sapiens) (P12931 2-536 limits assumed): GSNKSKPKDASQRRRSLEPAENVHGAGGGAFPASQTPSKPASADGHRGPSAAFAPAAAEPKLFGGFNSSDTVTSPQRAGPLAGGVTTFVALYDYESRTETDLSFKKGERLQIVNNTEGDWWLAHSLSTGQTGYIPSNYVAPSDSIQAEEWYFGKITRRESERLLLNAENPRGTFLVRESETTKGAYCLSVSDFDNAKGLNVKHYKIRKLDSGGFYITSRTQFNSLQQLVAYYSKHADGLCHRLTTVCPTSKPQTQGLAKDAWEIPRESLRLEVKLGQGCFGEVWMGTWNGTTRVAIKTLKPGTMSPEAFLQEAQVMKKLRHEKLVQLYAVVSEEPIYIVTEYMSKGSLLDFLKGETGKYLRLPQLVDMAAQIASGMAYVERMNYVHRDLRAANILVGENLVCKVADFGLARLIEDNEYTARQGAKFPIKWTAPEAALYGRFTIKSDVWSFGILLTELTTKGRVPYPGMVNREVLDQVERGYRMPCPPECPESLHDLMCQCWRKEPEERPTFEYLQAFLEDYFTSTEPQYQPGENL

[10] = Half life in human plasma at 1 mM by HPLC analysis; format: ADME, cell-free
In short: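 Incubated at 37 °C in pooled human plasma. Loss of substrate and formation of parent drug followed by HPLC. Mean of at least two experiments.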

[11] = Half life in phosphate buffer at 500 uM at pH 7.4 by HPLC analysis; format: physicochemical
In short: (§1)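 Compounds dissolved at 500 μM in methanol, water, or PBS (12.5 μM, pH 7.4). Mean of at least two experiments.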

[12] = Half life in methanol at 500 uM by HPLC analysis; format: physicochemical; in short: as §1
[13] = Half life in water at 500 uM by HPLC analysis; format: physicochemical; in short: as §1

SMILES	Inhibition of c-SRC Y416 phosphorylation (qualitative) [1]	Papp at 5 h [2]	R% [3]	remaining at 1 h, 50 µM [4]	solubility thermodynamic at 24 h [5]	IC50 [6]	IC50 [7]	inhibition [8]	inhibition [9]	Papp ([2]; pampa, 5 h)	half-life at 1000 µM [10]	half-life at 500 µM [11]	half-life at 500 µM [12]	half-life at 500 µM [13]
CSc1nc(Nc2cccc(Br)c2)c2cnn(CC(C)c3ccccc3)c2n1 (stereo not given)	Active	0.01 ×10⁻⁶ cm/s	80.4%	95.1%	0.01 µg/mL (≈ 0.022 µM)	6.2 µM	5.8 µM	–	–	–	–	–	–	–
CSc1nc(N(C(=O)OCCN2CCN(C)CC2)c2cccc(Br)c2)c2cnn(CC(C)c3ccccc3)c2n1 (stereo not given)	Active	–	67.3%	99.9%	–	2.8 µM	2.6 µM	inactive	inactive	2.11 ×10⁻⁶ cm/s	3.22 h	> 48 h	> 48 h	> 48 h
CCCCN(C(=O)OCCN1CCN(C)CC1)c1nc(SCC)nc2c1cnn2CC(Cl)c1ccccc1 (stereo not given)	Active	–	–	–	–	1.2 µM	2.4 µM	inactive	inactive	–	0.467 h	1.05 h	2.08 h	0.5 h
CCCCNc1nc(SCC)nc2c1cnn2CC(Cl)c1ccccc1 (stereo not given)	Active	5.99 ×10⁻⁶ cm/s	44.9%	91.5%	0.05 µg/mL (≈ 0.128 µM)	3.5 µM	6.7 µM	–	–	–	–	–	–	–
